This is a sample that favours compounds with a hit; in the whole collection about 2.5% have one here.
H9c2 TAG inh = inhibitors of triacylglycerol accumulation; H9c2 cells, Nile Red lipid (TAG) fluorescence; cells loaded with 200 µM oleic acid; inhibition, % at 12.5 µM; 230,000 tested, 0.66% active; AID 651582;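 active means pattern-corrected inhibition of lipid staining of at least 50% with the nuclear-stain viability signal not falling by more than 50%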;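 further: 0% = DMSO wells and 100% = triacsin C control wells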
SMARCA2 act = increases SMARCA2 function in MMTV reporter cells. MG213 cells, MMTV-luciferase reporter, dexamethasone, overnight. activation, % at 9.1 µM. 370,000 tested, 1% active. AID 652017; in the data active means activation above about 7.8%;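 further: 0% = vehicle wells and 100% = reference activator wells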
Vif inh = HIV Vif inhibition | 340,000 tested, 0.35% active | AID 602346 | HEK293T cells, Vif self-association by quenched fluorescence, imaging, 24 h | inhibition, % at 7.49 µM; in the data active means inhibition above about 50%, passing the limit was not always enough; inconclusive means no clear call, values can overlap the other calls; inactive means below about 31%
SR-BI uptake up = SR-BI HDL lipid transfer activation; AID 504775; 320,000 tested, 0.096% active; activation, % at 12.5 µM; CHO ldlA[mSR-BI] cells, DiI-HDL uptake fluorescence, 3 h; 100 = double the neutral-control signal;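 active means mean replicate activation of at least 60% and every replicate at or above 60%; inconclusive means mean or all-replicate condition met, but not both; inactive means mean below 60% and not all replicates reaching 60%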;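 further: 0% = median plate neutral-control signal and 100% = twice that signal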
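Material: SR-BI-overexpressing, LDLR-lacking CHO cells; schedule: compound exposure 3 h, 37 °C; reagent: DiI-labelled HDL at 10 µg/mL final; technique: bottom-read fluorescence, 550/595 nm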
SR-BI DiI inh = mouse SR-BI HDL lipid transfer inhibition; ldlA[mSR-BI] CHO cells, DiI-HDL uptake fluorescence, 3 h; 320,000 tested, 0.96% active; Q61009; inhibition, % at 12.5 µM;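 active means mean replicate inhibition of at least 70% and a set share of replicates each scoring 70 or more; inconclusive means meets just one of the two criteria; inactive means fails both criteria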;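 further: 0% = median of neutral control wells and 100% = median of positive control wells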
Target sequence (Q61009 whole entry, looked up): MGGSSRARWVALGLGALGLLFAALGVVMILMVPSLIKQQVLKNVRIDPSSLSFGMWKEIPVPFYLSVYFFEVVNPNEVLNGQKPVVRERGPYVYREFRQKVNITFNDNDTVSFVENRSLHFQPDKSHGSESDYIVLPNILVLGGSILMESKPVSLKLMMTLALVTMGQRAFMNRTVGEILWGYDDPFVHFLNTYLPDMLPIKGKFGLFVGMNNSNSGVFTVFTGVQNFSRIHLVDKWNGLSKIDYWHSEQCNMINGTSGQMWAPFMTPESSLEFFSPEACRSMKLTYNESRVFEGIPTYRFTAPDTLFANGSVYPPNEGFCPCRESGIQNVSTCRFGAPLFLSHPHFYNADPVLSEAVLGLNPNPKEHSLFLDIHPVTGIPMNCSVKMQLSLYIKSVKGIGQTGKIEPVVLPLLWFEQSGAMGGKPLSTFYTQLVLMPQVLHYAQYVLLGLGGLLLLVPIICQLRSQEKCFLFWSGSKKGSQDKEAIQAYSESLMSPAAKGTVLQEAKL
SMARCA2 act conf = SMARCA2 activation, confirmation screen | activation, % at 9.1 µM | AID 652260 | shares compounds with SMARCA2 act | 3,500 tested, 30% active | MG213 cells, MMTV-luciferase with dexamethasone, luminescence, overnight; MG213 cells expressing E1A, Rb sequestered; DMSO wells 0%, reference activator 100%;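 active means activation above its plate's cutoff, the mean activation of tested wells plus 3 SD, cut at about 7.9% in these data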
GAL4-VP16 Luc = activates GAL4-VP16 luciferase, flagging SMARCA2 activator hits | activation, % at 9.1 µM | shares compounds with SMARCA2 act | HEK293 GAL4-VP16 pG5luc reporter, luciferase luminescence; scaled: DMSO wells 0%, SAHA wells 100% | 3,500 tested, 41% active;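 active means activation above the solvent-only control well mean plus 3 SD, averaged across control plates, cut at about 5.2% in these data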
* hit, by the source's call.

What do the screens show for `O=C(N/N=C/c1ccc2c(c1)OCO2)c1cccs1`?
SMARCA2 act: 9.2*; Vif inh: 5; SR-BI uptake up: 2; SR-BI DiI inh: -2; SMARCA2 act conf: 11*; GAL4-VP16 Luc: 7.8*

Results for O=C(c1ccccc1Br)N1CCN(c2ccccc2)CC1 ?
SMARCA2 act: -2; Vif inh: -4; SR-BI uptake up: 12; SR-BI DiI inh: -12

What do the screens show for `COc1ccc(NC2c3ccccc3C(=O)N2c2ccccn2)cc1Cl` (stereo not given)?
H9c2 TAG inh: -4; SMARCA2 act: 8.2*; SR-BI uptake up: 6; SR-BI DiI inh: -6; SMARCA2 act conf: 2; GAL4-VP16 Luc: 1

Results for CSc1nnc(NC(=O)c2ccc3c(c2)OCO3)s1 ?
H9c2 TAG inh: 8; SMARCA2 act: 6; Vif inh: 0; SR-BI uptake up: 17; SR-BI DiI inh: -17

How did O=S(=O)([N-]c1nc2ccccc2nc1-n1cc[n+](Cc2ccccc2)c1)c1ccc(Br)cc1 do in these assays?
H9c2 TAG inh: -7; SMARCA2 act: 11*; Vif inh: -2; SMARCA2 act conf: 3; GAL4-VP16 Luc: 0

Results for COc1ccc(-c2cc(C(=O)N3CCCCC3)no2)cc1OC ?
SMARCA2 act: 8.7*; Vif inh: 0; SR-BI uptake up: 8; SR-BI DiI inh: -8; SMARCA2 act conf: 6; GAL4-VP16 Luc: 5.3*

Results for Cc1cc(Br)cn2c(Cc3ccccc3C(F)(F)F)c(-c3ccc(F)cc3)nc12 ?
SMARCA2 act: 1

How did CC(=O)C1=C(O)CC(C)(C)CC1=NCc1nc2ccccc2[nH]1 do in these assays?
H9c2 TAG inh: -6; SMARCA2 act: -5; Vif inh: -1; SR-BI uptake up: 17; SR-BI DiI inh: -17

How did CCOc1ccc(C(=O)c2ccc(OCC)c(N)c2)cc1N do in these assays?
SMARCA2 act: 8.6*; Vif inh: 2; SR-BI uptake up: -11; SR-BI DiI inh: 11; SMARCA2 act conf: 6; GAL4-VP16 Luc: 6.5*

How did c1csc(-c2nnc(SCc3cccc4ccccc34)o2)c1 do in these assays?
SMARCA2 act: 3

How did Cc1cc(C)nc(Nc2nc(=O)c3ccccc3s2)n1 do in these assays?
H9c2 TAG inh: 12; SMARCA2 act: 8.8*; Vif inh: 4; SR-BI uptake up: -4; SR-BI DiI inh: 4; SMARCA2 act conf: 4; GAL4-VP16 Luc: 14*

What do the screens show for `CCCCCn1cc(CCC(=O)Nc2ccc(N(C)c3ccccn3)cc2)c2ccccc21`?
SMARCA2 act: -1

What do the screens show for `O=C(N/N=C/C=C\c1ccco1)c1ccccn1`?
H9c2 TAG inh: 7; SMARCA2 act: 6; Vif inh: 4

How did COCC#Cc1ccc2c(c1)O[C@H](CN(C)C(=O)c1ccccc1)[C@@H](C)CN([C@H](C)CO)S2(=O)=O do in these assays?
SMARCA2 act: -5

What do the screens show for `O=C(Nc1ccccc1Cl)c1cnccn1`?
SMARCA2 act: -1; SR-BI uptake up: 4; SR-BI DiI inh: -4

What do the screens show for `CCC(=O)Nc1cccc(NC(=S)NC(=O)c2cccs2)c1`?
SMARCA2 act: 11*; Vif inh: 2; SR-BI uptake up: -20; SR-BI DiI inh: 20; SMARCA2 act conf: 4; GAL4-VP16 Luc: 9.4*

Results for COc1cccc(CNC[C@H]2O[C@@H](n3ccc(N)nc3=O)[C@H](O)[C@@H]2O)c1OCc1ccc(F)cc1Cl ?
H9c2 TAG inh: -4; SMARCA2 act: -3; Vif inh: 0

Results for C=CCn1c(O)c(N=NC(=S)Nc2cccc(OC)c2)c2ccccc21 ?
SMARCA2 act: 10*; Vif inh: -20; SR-BI uptake up: -14; SR-BI DiI inh: 14; SMARCA2 act conf: -1; GAL4-VP16 Luc: 3
